# This is a sample that favours compounds with a hit; in the whole collection about 3.2% have one here.
# DAGLB inh = blocks human DAGLB lipase activity | 0.059% of 340,000 active | HEK293T DAGLB membrane lysate, EnzChek fluorogenic substrate | inhibition, % at 5.17 µM; in the data active = inhibition above about 34%
# rCAG RNA binder = r(CAG) repeat RNA binding; TO-PRO-1 dye displacement fluorescence; inhibition, % at 3 µM; 1.3% of 370,000 active; AID 651821;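 active = inhibition above the plate cutoff, the mean of all test compounds on that plate plus 3 SD, cut at about 35% in these data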;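 also: higher means more dye released from RNA so lower well fluorescence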
# ABHD4 inh = inhibitors of mouse ABHD4; 0.54% of 370,000 active; inhibition, % at 8.92 µM; Q8VD66; purified mABHD4, FP-Rh probe fluorescence polarization;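 active = inhibition exceeding the mean over every tested compound plus 3 SD, cut at about 30% in these data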
# Target sequence (Q8VD66 whole entry, looked up): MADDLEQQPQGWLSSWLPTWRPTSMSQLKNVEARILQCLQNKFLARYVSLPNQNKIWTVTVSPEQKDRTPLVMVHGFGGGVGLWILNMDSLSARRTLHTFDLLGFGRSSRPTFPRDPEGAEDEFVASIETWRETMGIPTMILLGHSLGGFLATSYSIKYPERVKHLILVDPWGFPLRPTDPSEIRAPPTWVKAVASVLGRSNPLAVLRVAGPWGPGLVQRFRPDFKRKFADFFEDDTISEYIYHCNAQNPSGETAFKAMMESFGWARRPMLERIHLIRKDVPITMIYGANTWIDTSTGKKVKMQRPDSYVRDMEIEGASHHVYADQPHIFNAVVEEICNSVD
#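 Test system: mABHD4 protein; Read-out basis: % inhibition; Incubation: 45 min + 60 min at 25 °C; Repeats: single replicate; Technique: fluorescence polarization with parallel and perpendicular emission, 525/598 nm; Compound: 8.92 µM, single dose; Benchmarks: full inhibition S159A mutant plus DMSO, zero as sample-well median.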
# LEDGF integ inh = blocks HIV-1 LEDGF/p75-dependent DNA integration; AID 743269; TR-FRET IN-LEDGF/p75 DNA integration, Eu/Cy5; 0.64% of 370,000 active; inhibition, % at 3.7 µM;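 active = inhibition above the screen-wide mean plus 3 SD, cut at about 13% in these data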;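 also: signal is the Cy5 over europium emission ratio at 671 and 618 nm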
# HTRA1 inh = HTRA1 (human) protease inhibition | Q92743 | recombinant HTRA1, FP-rhodamine activity-based probe, fluorescence polarization | inhibition, % at 5.96 µM | 0.5% of 340,000 active; in the data active = inhibition above about 36%
# PRMT1 FP inh = blocks human protein arginine methyltransferase 1; 1.3% of 370,000 active; Q99873; inhibition, % at 2.79 µM; recombinant PRMT1, activity-based probe fluorescence polarization;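 active = inhibition above about 21% made by adding two undisclosed values, limit read from the data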
# rCAG binder conf = r(CAG) RNA repeat binding, confirmation | shares compounds with rCAG RNA binder | TO-PRO-1 dye displacement fluorescence | inhibition, % at 3 µM | 70% of 4,300 active | AID 652065;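 active = inhibition above a per-plate cutoff, the mean inhibition of sample wells plus 3 SD, cut at about 35% in these data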;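 also: loss of TO-PRO-1 fluorescence as compound displaces dye from 1x1 AA loop RNA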
# DNA CAG counter = counter-screen for rCAG RNA binders: DNA CAG dye complex inhibitors; AID 652068; shares compounds with rCAG RNA binder; inhibition, % at 3 µM; d(CAG) DNA oligo TO-PRO-1 dye displacement, fluorescence; 94% of 4,300 active;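 active = inhibition above its plate's cutoff, the mean test-well inhibition plus 3 SD, cut at about 4.8% in these data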;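 also: hits displace the dye from DNA and so lower well fluorescence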
# DNA CAG DR = DNA CAG dye complex inhibition, dose response counter-screen | shares compounds with rCAG RNA binder | IC50, µM | 20% of 250 active | AID 686960 | DNA CAG/GTC duplex TO-PRO-1 dye displacement fluorescence; in the data active = IC50 below about 10 µM
# A number is an active result; 0 = inactive; - = no result given.
SMILES,DAGLB inh,rCAG RNA binder,ABHD4 inh,LEDGF integ inh,HTRA1 inh,PRMT1 FP inh,rCAG binder conf,DNA CAG counter,others
O=C(O)CCC(=O)N1N=C(c2cccs2)CC1c1cn(-c2ccccc2)nc1-c1ccccc1 (stereo unspecified),0,54,0,0,0,0,61,19,
Cc1cccc(CCNC(=O)CCS(=O)(=O)c2ccc3nc(C)sc3c2)c1,0,0,0,0,0,0,-,-,
O=S(=O)(N=C(NS(=O)(=O)c1ccc(Cl)cc1)c1ccccc1)c1ccc(Cl)cc1,0,55,0,0,0,0,50,13,
Cc1nn(-c2ccccc2)c(C)c1/C=N/NC(=O)c1ccccc1NS(=O)(=O)c1cccs1,0,62,0,0,0,0,60,21,
COC(=O)Nc1ccc(S(=O)(=O)n2cnc3ccccc32)cc1,0,0,0,0,0,0,-,-,
Cc1ccc(NC(=O)c2ccccc2NS(=O)(=O)c2ccc(F)cc2)cc1S(=O)(=O)N1CCCCC1,0,67,0,0,0,0,83,52,
CS(=O)(=O)c1ccc2nc(NC(=O)c3ccc(NS(=O)(=O)c4cccc([N+](=O)[O-])c4)cc3)sc2c1,0,72,0,0,0,0,70,31,DNA CAG DR=9.4
Cc1ccc([C@H]2C(C(=O)O)=CC[C@@H](c3ccc(Cl)c(Cl)c3)N2S(=O)(=O)c2ccc(C)cc2)cc1,0,88,0,0,0,0,85,54,
O=C(Nc1ccc2c(c1)OCCO2)C1c2ccccc2OCC(=O)N1Cc1ccco1 (stereo unspecified),-,0,0,0,-,0,-,-,
Cc1ccc(NC(=O)/C(=C\c2ccc([N+](=O)[O-])cc2)NC(=O)c2ccccc2)cc1,0,0,0,0,0,0,-,-,
COc1ccc(Cn2nnnc2CN2CCOCC2)cc1,0,0,0,0,0,0,-,-,
CNC(=O)C1CCN(C(=O)c2ccc(-c3ccccc3)cc2)CC1,0,0,0,0,0,0,-,-,
Fc1ccccc1-c1n[nH]c(=S)n1N=Cc1ccc(-c2ccccc2)cc1,-,60,0,0,-,0,48,14,
Nc1ccccc1O,0,-,-,-,0,-,-,-,
O=[N+]([O-])c1cccc(/C=N\N=C2c3ccccc3-c3ccccc32)c1O,0,0,0,0,0,0,-,-,
Cc1ccc(/C=C/C(=O)NC(=S)Nc2ccc(S(=O)(=O)Nc3cc(C)on3)cc2)cc1,0,79.5,0,0,0,0,76.7,46.5,
NC(=S)NN=Cc1nccc2ccccc12,0,0,0,0,0,0,-,-,
C/C(=N\NC(=O)c1ccc(-n2cnnn2)cc1)c1ccc(Cl)cc1,0,0,0,0,0,0,-,-,
O=C(c1coc(=O)c(Br)c1)N1CCC(C(O)(c2ccccc2)c2ccccc2)CC1,0,0,0,0,0,0,-,-,
O=C(Cc1c(C(=O)O)[nH]c2ccc(Cl)cc12)Nc1ccc2c(c1)OCCO2,0,50,0,0,0,0,42,8.4,
CCCS(=O)(=O)NCCc1cc2ccc(OC)cc2[nH]c1=O,0,0,0,0,0,0,-,-,
CC(C)c1nn2c(N)c(/C=C3\C=Nc4ccccc43)c(=O)nc2s1,-,40,0,0,-,0,41,10,
O=C(O)c1cccc(NC(=O)c2cn(-c3ccccc3)nc2-c2cccc(Br)c2)c1,0,87,0,0,0,0,82,50,
CCOC(=O)CC[C@@]1(C(=O)OCC)C[C@@H](CC(=O)NCc2ccc(C)o2)C(=O)N2CCCC=C21,-,49,0,0,-,0,0,0,
COc1cc2c(cc1NC(=O)c1ccccc1-c1ccccc1C(=O)O)-c1ccccc1C2,0,66,0,0,0,0,60,20,
SMILES,DAGLB inh,rCAG RNA binder,ABHD4 inh,LEDGF integ inh,HTRA1 inh,PRMT1 FP inh,rCAG binder conf,DNA CAG counter,others
N#Cc1c(=O)c2nc(NCCCO)ncc2n2c(=O)c3ccccc3[nH]c12,0,41,0,0,0,0,67,26,DNA CAG DR=5.4
CN(Cc1ccc(F)cc1)C(=O)c1sccc1-c1ccccc1,0,0,0,0,0,0,-,-,
CON1C(=O)C(=O)N(OC)C2CCCCC21 (stereo unspecified),0,0,0,0,0,0,-,-,
C/C(=N\NS(=O)(=O)c1ccccc1)c1cccc(NC(=O)c2cccc(Cl)c2)c1,0,0,0,0,0,0,-,-,
CC(C)(c1ccccc1)c1ccc(OCc2ccc(C(=O)O)o2)cc1,0,39,0,0,0,0,0,0,
S=c1[nH]nc(COc2ccccc2)n1/N=C/c1ccc(Cl)cc1,0,44.0,0,0,0,0,0,7.4,
O=C(CN(Cc1ccccc1)S(=O)(=O)c1ccc(Br)cc1)NCc1ccco1,0,0,0,0,0,0,-,-,
CN(C)S(=O)(=O)c1cc(C(=O)O)c(NC2CCCCC2)cc1Cl,0,45,0,0,0,0,0,6.2,
OCC[C@H]1C[C@H](O)[C@@H](O)[C@]2(CCCc3ccccc3O2)O1,0,0,0,0,0,0,-,-,
COc1ccc(CNc2oc(Cc3cccc4ccccc34)nc2C#N)cc1,0,0,0,0,0,0,-,-,
N#Cc1cnn(-c2ncnc3sc(-c4ccccc4)cc23)c1N,0,0,0,0,0,0,-,-,
COCCn1c(C)nnc1SCC(=O)Nc1ccccc1[N+](=O)[O-],0,0,0,0,0,0,-,-,
Cc1cc(=O)oc2cc(NS(=O)(=O)c3ccccc3)ccc12,0,0,0,0,0,0,-,-,
CS(=O)(=O)c1ccc2nc(NC(=O)Nc3cccc(Cl)c3)sc2c1,0,71,0,0,0,0,63,47,
COc1ccc(S(=O)(=O)Nc2cc3c4c(c2)CCN4C(=O)CC3)cc1,0,0,0,0,0,0,-,-,
COc1cccc(NC(=S)N(Cc2ccc(Cl)cc2)Cc2ccc(C(=O)O)cc2)c1,0,53,0,0,0,0,42,11,
Cc1cc(C)c(OCC(=O)NCC(c2ccco2)N2CCCCC2)c(C)c1 (stereo unspecified),0,0,0,0,0,0,-,-,
O=C(N[C@H](C(=O)N1CCC[C@H]1C(=O)NC1CCCC1)C1CCCCC1)c1nccs1,-,0,0,0,-,0,-,-,
CCOc1ccc(CN(C)C(C)C(=O)NCCc2ccc(F)cc2)cc1 (stereo unspecified),0,0,0,0,0,0,-,-,

# Compound activity: PubChem, The Scripps Research Institute Molecular Screening Center
